{"source": "ChEMBL document CHEMBL1140706", "about": "“A Novel iron-chelating derivative of the neuroprotective peptide NAPVSIPQ shows superior antioxidant and antineurodegenerative capabilities” (J Med Chem, 2008)", "key": {"[1]": {"test_system": "SH-SY5Y", "assay": "Neuroprotective activity against hydrogen persoxide-induced cell death in human SH-SY5Y cells upto 10 uM by MTT assay", "type": "ADME, cell-based", "in_short": "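SH-SY5Y cells seeded at 0.5 × 10^4 per well in MEM/F-12 with 10% FCS and allowed to attach for 24 h. Compound added immediately before 80 µM H2O2, then 24 h at 37 °C. MTT for 2 h, then SDS/HCl lysis for 24 h, read at 570/650 nm. Viability expressed as percent of cells not treated with H2O2. n = 7 over two experiments.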"}, "[2]": {"test_system": "Brain", "assay": "Inhibition of iron/ascorbate-induced lipid peroxidation in Sprague-Dawley rat brain mitochondrial membrane homogenate at 100 uM", "type": "functional, tissue-based", "in_short": "(§1)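 Crude mitochondrial fraction from brains of male Sprague-Dawley rats (250–300 g). Assay in 25 mM Tris-HCl pH 7.5 with 25 µM ascorbate, 40 µg protein, 1.5 µM FeSO4 and compound (10–750 µM). Shaken 2 h at ambient temperature, then TCA stop and TBA at 95 °C for 30 min. Read at 532 nm, blank subtracted, percent of control. n = 3 in duplicate.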"}, "[3]": {"assay": "Effect on iron-induced hydroxyl radical generation assessed as reduction in EPR signals at 300 uM relative to control", "type": "functional", "set-up": "scale not given: the % may be the effect or the level left", "in_short": "(§2)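 Fenton system of 100 µM FeSO4, 200 µM H2O2 and 35 mM PBN spin trap. Compound added 2 min before H2O2. EPR spectrum recorded at room temperature in a quartz flat cell. PBN-OH spin adduct level estimated from peak intensity of the middle field doublet and expressed as percent of control. Mean ± SEM, n = 3.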"}, "[4]": {"assay": "Effect on iron-induced hydroxyl radical generation assessed as reduction in EPR signals", "type": "functional", "in_short": "as §2"}, "[5]": {"test_system": "Brain", "assay": "Inhibition of iron/ascorbate-induced lipid peroxidation in Sprague-Dawley rat brain mitochondrial membrane homogenate", "type": "functional, tissue-based", "in_short": "as §1"}, "[6]": {"assay": "Iron chelating activity by ferrozine method", "type": "functional", "in_short": "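Competition with ferrozine for Fe(II) in 5% ammonium acetate buffer, pH 6.9. Compound (100–600 µM, duplicate) preincubated 30 min with 15 µM FeSO4, then 60 µM ferrozine added for 1 h at ambient temperature. Absorbance read at 562 nm with blank subtracted. Chelating effect % = [1 − sample/control] × 100. n = 3 in duplicate.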"}, "[7]": {"assay": "Effect on iron-induced hydroxyl radical generation assessed as reduction in EPR signals relative to control", "type": "functional", "set-up": "scale not given: the % may be the effect or the level left", "in_short": "as §2"}, "[8]": {"assay": "Effect on iron-induced hydroxyl radical generation assessed as increase in PBN-OH radical spin adduct concentration at 600 uM", "type": "functional", "in_short": "as §2"}, "[9]": {"test_system": "Brain", "assay": "Inhibition of iron/ascorbate-induced lipid peroxidation in Sprague-Dawley rat brain mitochondrial membrane homogenate at 15 uM", "type": "functional, tissue-based", "in_short": "as §1"}, "[10]": {"test_system": "SH-SY5Y", "assay": "Neuroprotective activity against hydrogen persoxide-induced cell death in human SH-SY5Y cells assessed as cell viability at 1 uM by MTT assay relative to control", "type": "cell-based", "details": "read-out: Activity", "in_short": "(§3)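 SH-SY5Y cells grown in 1:1 Eagle MEM/Ham's F-12 with 10% FCS, 37 °C, 5% CO2; seeded 0.5 × 10^4 cells/well, attached 24 h. Compounds or vehicle added just before 80 µM H2O2. After 24 h at 37 °C, MTT added for 2 h, then SDS/HCl for a further 24 h; absorbance read at 570/650 nm. Viability expressed as percent of cells not treated with H2O2.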"}, "[11]": {"test_system": "SH-SY5Y", "assay": "Neuroprotective activity against hydrogen persoxide-induced cell death in human SH-SY5Y cells assessed as cell viability at 10 uM by MTT assay relative to control", "type": "cell-based", "details": "read-out: Activity", "in_short": "as §3"}}, "note": "Active and inactive are the calls of the source. The rule behind the calls is not given here."}
{"smiles": "CC[C@H](C)[C@H](NC(=O)[C@H](CO)NC(=O)[C@@H](NC(=O)[C@@H]1CCCN1C(=O)[C@H](C)NC(=O)[C@@H](N)CC(=O)NO)C(C)C)C(=O)N1CCC[C@H]1C(=O)N[C@@H](CCC(N)=O)C(=O)NO", "values": [{"measurement": "Activity", "setting": "[1]", "value": "Non-toxic"}, {"measurement": "Activity", "setting": "[2]", "value": "inactive"}, {"measurement": "Activity", "setting": "[3]; 600 uM, in the assay text read “at 600 uM” for “at 300 uM”", "value": 28, "unit": "%"}, {"measurement": "IC50", "setting": "[4]", "value": 150, "unit": "µM"}, {"measurement": "IC50", "setting": "[5]", "value": 340, "unit": "µM"}, {"measurement": "IC50", "setting": "[6]", "value": 170, "unit": "µM"}, {"measurement": "Activity", "setting": "[7]", "value": 28, "unit": "%"}]}
{"smiles": "CC[C@H](C)[C@H](NC(=O)[C@H](CO)NC(=O)[C@@H](NC(=O)[C@@H]1CCCN1C(=O)[C@H](C)NC(=O)[C@@H](N)CC(=O)NO)C(C)C)C(=O)N1CCC[C@H]1C(=O)N[C@@H](CCC(N)=O)C(=O)O", "values": [{"measurement": "Activity", "setting": "[2]", "value": "inactive"}, {"measurement": "Activity", "setting": "[8]", "value": "inactive"}, {"measurement": "IC50", "setting": "[6]", "value": 360, "unit": "µM"}]}
{"smiles": "CC[C@H](C)[C@H](NC(=O)[C@H](CO)NC(=O)[C@@H](NC(=O)[C@@H]1CCCN1C(=O)[C@H](C)NC(=O)[C@@H](N)CC(N)=O)C(C)C)C(=O)N1CCC[C@H]1C(=O)N[C@@H](CCC(N)=O)C(=O)NO", "values": [{"measurement": "Activity", "setting": "[2]", "value": "inactive"}, {"measurement": "Activity", "setting": "[8]", "value": "inactive"}, {"measurement": "IC50", "setting": "[6]", "value": 360, "unit": "µM"}]}
{"smiles": "CC(=O)N(O)CCCCCNC(=O)CCC(=O)N(O)CCCCCNC(=O)CCC(=O)N(O)CCCCCN", "note": "[DEFEROXAMINE]", "values": [{"measurement": "Activity", "setting": "[9]", "value": "Active"}, {"measurement": "Activity", "setting": "[3]; 300 uM", "value": 12, "unit": "%"}, {"measurement": "viability at 1 µM", "setting": "[10]", "value": 76, "unit": "%"}, {"measurement": "viability at 10 µM", "setting": "[11]", "value": 76, "unit": "%"}, {"measurement": "IC50", "setting": "[6]", "value": 10, "unit": "µM"}]}
